Laboratory results as given in ChEMBL document CHEMBL1148102, “New chlorinated diphenyl ethers from an Aspergillus species” (J Nat Prod, 2002).
Converted amounts (≈) assume the structure as drawn. The source made the active and inactive calls. The calls are words filed in the database; no cut-off is given here.

What was measured:
Endothelin-1 receptor = target: T1, Endothelin-1 receptor (Rattus norvegicus, UniProt P26684); assay: Displacement of endothelin-1 from ETA receptor in rat A10 cells; type: cell-based
T1 sequence (P26684 whole entry): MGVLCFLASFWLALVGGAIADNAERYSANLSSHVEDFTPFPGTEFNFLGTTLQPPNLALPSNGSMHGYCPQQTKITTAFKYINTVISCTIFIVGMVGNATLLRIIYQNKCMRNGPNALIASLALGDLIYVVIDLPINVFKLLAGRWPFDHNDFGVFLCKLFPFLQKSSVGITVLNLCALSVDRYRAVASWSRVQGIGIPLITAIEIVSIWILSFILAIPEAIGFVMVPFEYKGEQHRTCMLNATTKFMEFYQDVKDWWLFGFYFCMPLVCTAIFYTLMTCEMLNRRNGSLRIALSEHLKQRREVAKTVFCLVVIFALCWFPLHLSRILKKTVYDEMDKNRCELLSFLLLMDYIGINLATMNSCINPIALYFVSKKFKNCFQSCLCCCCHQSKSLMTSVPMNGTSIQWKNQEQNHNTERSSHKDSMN

Rhizoctonia solani = assay: Antimicrobial activity against Rhizoctonia solani at <200 ppm; type: functional, organism-based
Summary of the method: (§1)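 Antifungal test by the dialysis membrane overlay technique against the phytopathogenic fungus. Compounds were assessed at concentrations below 200 ppm.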

Gaeumannomyces tritici = assay: Antimicrobial activity against Gaeumannomyces graminis var. tritici at <200 ppm; type: functional, organism-based; summary of the method: as §1
Escherichia coli = assay: Antimicrobial activity against Escherichia coli at <200 ppm; type: functional, organism-based
Caenorhabditis elegans = assay: Antinematodal activity against Caenorhabditis elegans after 16 to 24 hrs; type: functional
Summary of the method: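 Model nematode C. elegans exposed to compounds in a bioassay. Lethality was scored over 16-24 h and reported as the concentration in ppm lethal to 90% (LD90) or 50% (LD50) of worms.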

Row | SMILES | IC50 (Endothelin-1 receptor) | Activity (Rhizoctonia solani) | Activity (Gaeumannomyces tritici) | Activity (Escherichia coli) | LD90 (Caenorhabditis elegans) | LC50 (Caenorhabditis elegans; Caenorhabditis elegans, read-out: LD50 (the source's name))
1 | COC(=O)c1cc(O)cc(OC)c1Oc1cc(C)cc(O)c1C(=O)O [ASTERRIC ACID] | 10 µM | inactive | inactive | inactive | 50 ppm | 
2 | COC(=O)c1cc(O)cc(OC)c1Oc1cc(C)cc(O)c1C(=O)OC [METHYL ASTERRATE] |  | inactive | inactive | inactive | 75 ppm | 
3 | COC(=O)c1cc(O)cc(OC)c1Oc1cc(C)c(Cl)c(O)c1C(=O)OC [METHYL CHLOROASTERRATE] |  | inactive | inactive | inactive |  | 100 µg/mL (≈ 252 µM)
4 | COC(=O)c1cc(O)cc(OC)c1Oc1c(Cl)c(C)c(Cl)c(O)c1C(=O)OC [METYL DICHLOROASTERRATE] |  | inactive | inactive | inactive | 75 ppm | 
5 | COC(=O)c1cc(O)cc(OC)c1C(=O)c1c(O)cc(C)cc1O [SULOCHRIN] |  | inactive | inactive | inactive | 50 ppm | 
